In ChEMBL document CHEMBL4725467, “Antiferroptotic Activity of Phenothiazine Analogues: A Novel Therapeutic Strategy for Oxidative Stress Related Disease” (ACS Med Chem Lett, 2020):
Active and inactive are the calls of the source. The rule behind the calls is not given here.

How the values were obtained:
Lymphocyte [1] = assay: Anti-ferroptotic activity in FRDA patient-derived Lymphocyte assessed as reduction in RSL3-induced lipid peroxidation incubated for overnight followed by RSL3 stimulation and measured after 90 mins by FACS analysis; assay type: functional, cell-based; details: Homo sapiens, 1.5 h
In short: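 FRDA patient lymphocytes pretreated with a range of concentrations, then challenged with RSL3 (GPX4 inhibitor) at 2 μM; lipid peroxidation read with the C11-BODIPY581/591 fluorescent probe. EC50 taken from dose–response curves by nonlinear regression fit.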

Lymphocyte [2] = assay: Cytotoxicity against FRDA patient-derived lymphocyte at 2.5 uM incubated for 24 to 48 hrs by flow cytometry analysis; assay type: cell-based; details: human, time 24-48 hrs
In short: (§1)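 FRDA lymphocytes kept 24 h in glucose-free medium with galactose to force reliance on mitochondrial ATP. Viability by flow cytometry with dual staining, calcein-AM for live and ethidium homodimer-1 for dead cells. Percent live cells taken from a two-dimensional color density dot plot. Duplicates run in two independent experiments.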

Lymphocyte [3] = assay: Induction of ATP production in FRDA patient-derived lymphocyte at 0.1 to 2.5 uM incubated for 24 hrs by luciferase-linked ATPase enzymatic assay; assay type: functional, tissue-based; details: Homo sapiens, dose microM 0.1-2.5, time 24.0 hrs
In short: (§2)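 Total cellular ATP in cultured FRDA lymphocytes after 24 h with compound in glucose-free medium with 25 mM galactose, to force OXPHOS dependence. Tested range 100 nM–2.5 μM. Expressed as percent of total ATP relative to untreated control.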

[4] = Inhibition of erastin-induced cell death in FRDA patient-derived fibroblast assessed as depletion of cellular ATP incubated for 12 hrs followed by erastin stimulation and measured after by luciferase-linked ATPase enzymatic assay; assay type: functional, tissue-based; details: Homo sapiens
In short: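 Primary FRDA patient fibroblasts treated with compound, then challenged with erastin (cystine-glutamate exchange inhibitor, GSH depletion). Cell death read as depletion of cellular ATP by a luciferase-linked kit assay.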

Lymphocyte [5] = assay: Induction of mitochondria membrane potential depolarization in FRDA patient-derived lymphocyte at 2.5 uM incubated for 16 hrs by JC-1 probe based flow cytometry analysis; assay type: functional; details: Homo sapiens
In short: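 Mitochondrial inner membrane potential in FRDA lymphocytes measured by flow cytometry with the ratiometric probe JC-1. Percent of cells with intact Δψm taken from a two-dimensional color density dot plot. Duplicates run in two independent runs.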

HepG2 = assay: Inhibition of ferroptosis in human HepG2 cells assessed as increase in pAMPK/AMPK ratio at 1 uM incubated for 24 hrs by Western blot analysis; assay type: functional, cell-based
In short: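 HepG2 cells treated with or without compound. AMPK, p-AMPK and β-actin (loading control) detected by Western blot and quantified as p-AMPK/AMPK ratio. Triplicate experiments, mean ± SEM.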

Lymphocyte [6] = assay: Induction of ATP production in FRDA patient-derived lymphocyte at 0.1 uM incubated for 24 hrs by luciferase-linked ATPase enzymatic assay; assay type: functional, tissue-based; details: Homo sapiens; in short: as §2
Lymphocyte [7] = assay: Induction of ATP production in FRDA patient-derived lymphocyte incubated for 24 hrs by luciferase-linked ATPase enzymatic assay; assay type: functional, tissue-based; details: Homo sapiens, dose microM 0.25-2.5, time 24.0 hrs; in short: as §2
Lymphocyte [8] = assay: Cytotoxicity against FRDA patient-derived lymphocyte at 0.25 to 2.5 uM incubated for 24 to 48 hrs by flow cytometry analysis; assay type: cell-based; details: human, dose 0.25-2.5 µM, time 24-48 hrs; in short: as §1
Lymphocyte [9] = assay: Induction of ATP production in FRDA patient-derived lymphocyte at 0.1 and 0.25 uM incubated for 24 hrs by luciferase-linked ATPase enzymatic assay; assay type: functional, tissue-based; details: Homo sapiens, dose microM 0.1-0.25, time 24.0 hrs; in short: as §2
Lymphocyte [10] = assay: Induction of ATP production in FRDA patient-derived lymphocyte at 2.5 uM incubated for 24 hrs by luciferase-linked ATPase enzymatic assay; assay type: functional, tissue-based; details: Homo sapiens; in short: as §2
Lymphocyte [11] = assay: Induction of ATP production in FRDA patient-derived lymphocyte at 0.1 to 0.5 uM incubated for 24 hrs by luciferase-linked ATPase enzymatic assay; assay type: functional, tissue-based; details: Homo sapiens, dose microM 0.1-0.5, time 24.0 hrs; in short: as §2

Row | SMILES | EC50 (Lymphocyte [1]) | Activity (Lymphocyte [2]) | EC50 [4] | Activity (Lymphocyte [5]) | other results
1 | CN(C)c1ccc2nc3ccc(=[N+](C)C)cc-3sc2c1 |  |  |  | Active | pAMPK/AMPK ratio increase (active/not active) (HepG2): inactive; Activity (Lymphocyte [6]): Active; Activity (Lymphocyte [7]): inactive
2 | CCCCCCCCc1cc2nc3ccc(N(C)C)cc3sc-2cc1=O | 14 nM | Toxic | 15 nM | Active | Activity (Lymphocyte [6]): Active
3 | CC(=O)N1c2ccc(N(C)C)cc2Sc2cc(N(C)C)ccc21 | > 2500 nM |  |  |  | 
4 | Cc1c(C)c2c(c(C)c1O)CC[C@@](C)(CCC[C@H](C)CCC[C@H](C)CCCC(C)C)O2 [ALPHA-TOCOPHEROL] | > 500 nM |  | > 500 nM |  | 
5 | CCCCCCCCCCc1cc2nc3ccc(N(C)C)cc3sc-2cc1=[N+](C)C.[I-] | 38 nM | Toxic | 29 nM | Active | pAMPK/AMPK ratio increase (active/not active) (HepG2): Active; Activity (Lymphocyte [3]): inactive
6 | CCCCCCCCCCc1cc2nc3ccc(N(C)C)cc3sc-2cc1=O | 9 nM | Toxic | 10 nM | Active | pAMPK/AMPK ratio increase (active/not active) (HepG2): Active; Activity (Lymphocyte [6]): Active
7 | CCCCCCCCCCCCc1cc2nc3ccc(N(C)C)cc3sc-2cc1=O | 16 nM |  | 15 nM | Active | Activity (Lymphocyte [11]): Active; Activity (Lymphocyte [8]): Non-Toxic; Activity (Lymphocyte [10]): inactive
8 | CCCCCCCCCCCCc1cc2nc3ccc(N(C)C)cc3sc-2cc1=[N+](C)C.[I-] | 54 nM | Toxic | 35 nM | Active | 
9 | CCCCCCCCCCCCCCCCc1cc2nc3ccc(N(C)C)cc3sc-2cc1=O | 25 nM |  | 22 nM |  | Activity (Lymphocyte [11]): Active; Activity (Lymphocyte [8]): Non-Toxic; Activity (Lymphocyte [10]): inactive

More lines, main results first:

Row | EC50 (Lymphocyte [1]) | SMILES | Activity (Lymphocyte [2]) | EC50 [4] | Activity (Lymphocyte [5]) | other results
10 | 76 nM | CCCCCCCCc1cc2nc3ccc(N(C)C)cc3sc-2cc1=[N+](C)C.[I-] | Toxic | 39 nM | Active | Activity (Lymphocyte [3]): inactive
11 | 48 nM | CCOC(=O)c1ccc(NC2CCCCC2)c(N)c1 |  | 33 nM |  | 
12 | 70 nM | CCCCCCCCCCCCCCCCc1cc2nc3ccc(N(C)C)cc3sc-2cc1=[N+](C)C.[I-] |  | 55 nM |  | Activity (Lymphocyte [8]): Non-Toxic; Activity (Lymphocyte [9]): Active; Activity (Lymphocyte [10]): inactive
13 | 12 nM | CCCCCCCCCc1cc2nc3ccc(N(C)C)cc3sc-2cc1=O | Toxic | 11 nM | Active | Activity (Lymphocyte [6]): Active
14 | 26 nM | CN(C)c1ccc2nc3ccc(=O)cc-3sc2c1 |  | 27 nM | Active | pAMPK/AMPK ratio increase (active/not active) (HepG2): Active
15 | 22 nM | Clc1cccc(CNC2=Nc3ccccc3NC23CCNCC3)c1 |  | 22 nM |  | 
16 | 53 nM | CCCCCCCCCc1cc2nc3ccc(N(C)C)cc3sc-2cc1=[N+](C)C.[I-] | Toxic | 37 nM | Active | Activity (Lymphocyte [3]): inactive
17 | 88 nM | CN(C)c1ccc2nc3ccc(N(C)C)cc3[s+]c2c1.[Cl-] [METHYLENE BLUE ANHYDROUS] | Toxic | 43 nM |  | 
